The conditions of data set [1]: cited from earlier work.
Data set [2] is described as follows: Safety and tolerability assessment in the phase 1 study. It is filed as in vivo, human. Particulars: single oral dose 25 or 50 mg, tablet and capsule. In short, it runs like this: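 Healthy Japanese men received single fasted oral 25- or 50-mg tablet and capsule doses in a crossover design, confined at the site around each dose. The safety set was all subjects given at least 1 dose. Adverse events were assessed by clinical interview, physical examination, 12-lead ECG and routine laboratory tests from start of treatment to end of follow-up. Each was coded by MedDRA 17.0 (Japanese) and graded for severity, seriousness and causality.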

The test system of the next data set is CYP2C8. Particulars: in vitro; cited from earlier work.
Data set [3] is classed as in vivo, human. Particulars: single oral dose, fasted; for AUC / AUC(0-t) / half-life / Tmax: male, human, plasma, po; for AUC: AUC0‐∞; for AUC(0-t): AUClast, AUC24h; for Tmax: n=24, median (min-max). In short, it runs like this: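 Healthy Japanese men aged 20–45 y with BMI 18.5 to <30.0 kg/m2, in an open-label randomized 2-period crossover. The 25-mg cohort was split into tablet→capsule and capsule→tablet sequences of 12, each a single fasted oral dose, with a washout of at least 28 days. Venous blood was drawn predose and 0.25–24 h post-dose. Plasma test compound was measured by validated LC-MS/MS (LLOQ 10.0 ng/mL). Parameters came from individual concentration-time profiles (AUClast = AUC24h), giving tablet/capsule geometric mean ratios.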

The next data set has as its system CYP2C9. Particulars: in vitro; cited from earlier work.

Like-named read-outs stand apart in the source and are kept apart here. Marks after values point to notes of the source that are not given here.

Consider `Cc1nc(Cl)c(-c2noc(-c3cc(O)c(O)c([N+](=O)[O-])c3)n2)c(C)c1Cl` [BIA 9–1079], for which, in data set [1] (not assessed in this study), the half-life of metabolite entry was “short”.

As a reminder, the AUC is concentration integrated over time. Low values mean low exposure, high ones high exposure. For orientation: AUC(0-t) means exposure summed from dosing to a finite time, without extrapolation to infinity. Read a low AUC(0-t) as less exposure. One may read the half-life as the time needed for the level to fall by half in the phase considered. Broadly, the Tmax is the time at which the peak concentration occurs. As a reminder, the CL/F is clearance divided by bioavailability, as obtained after extravascular dosing. Turning to `Cc1c(Cl)c(C)[n+]([O-])c(Cl)c1-c1noc(-c2cc(O)c(O)c([N+](=O)[O-])c2)n1` [Opicapone], the Serious adverse events entry in data set [2] (any group, study period) is “no serious adverse events”. The Tolerability result in data set [2] (healthy Japanese subjects) is on record as “well tolerated”. The CYP2C8 inhibition entry in the data set with CYP2C8 is on record as “weak, reversible inhibitor”. In addition, the AUC in data set [3] (25 mg, opicapone 25 mg tablet, n=23, mean ± SD) was 2530 ± 581 ng·h/mL; in data set [3] (50 mg, opicapone 50 mg capsule, n=23, mean ± SD), 4210 ± 1620 ng·h/mL. Further, the area under the curve AUC(0-t) worked out at 2480 ± 586 ng·h/mL in data set [3] (25 mg, opicapone 25 mg tablet, n=24, mean ± SD) and 4080 ± 1650 ng·h/mL in data set [3] (50 mg, opicapone 50 mg capsule, n=24, mean ± SD). Moreover, the half-life in data set [3] (25 mg, t1/2, opicapone 25 mg tablet, n=23, mean ± SD) was 0.729 ± 0.173 h; in data set [3] (50 mg, t1/2, opicapone 50 mg capsule, n=23, mean ± SD), 1.18 ± 0.477 h. Moreover, the time to peak (Tmax) amounted to 2 h in data set [3] (25 mg, opicapone 25 mg tablet) and 2 h in data set [3] (50 mg, opicapone 50 mg capsule). The CL/F is 12.9 ± 5.31 L/h in data set [3] (opicapone 25 mg capsule, n=24, mean ± SD); 10.6 ± 3.50 ^b L/h in data set [3] (opicapone 25 mg tablet, n=23, mean ± SD); 13.6 ± 5.09 ^b L/h in data set [3] (opicapone 50 mg capsule, n=23, mean ± SD); 10.4 ± 3.20 L/h in data set [3] (opicapone 50 mg tablet, n=23, mean ± SD). The “Geometric Mean Ratio (Tablets/Capsules) of AUC0‐∞” value in data set [3] (opicapone 25 mg, n=24) was 1.19; in data set [3] (opicapone 50 mg, n=23), 1.27. For the same compound, the “Geometric Mean Ratio (Tablets/Capsules) of AUClast” value was determined as 1.18 in data set [3] (opicapone 25 mg, n=24) and 1.28 in data set [3] (opicapone 50 mg, n=24). Moreover, the “Geometric Mean Ratio (Tablets/Capsules) of Cmax” value in data set [3] (opicapone 25 mg, n=24) is 1.24; in data set [3] (opicapone 50 mg, n=24) it was 1.42. Further, the CYP2C9 inhibition entry in the data set on CYP2C9 is “weak, reversible inhibitor”.

For the compound `Cc1c(Cl)c(C)[n+]([O-])c(Cl)c1-c1noc(-c2cc(OS(=O)(=O)O)c(O)c([N+](=O)[O-])c2)n1` [BIA 9–1103], in data set [1] (especially following repeated dosing), the half-life of metabolite result is recorded as “relatively long”.

Values taken from PMC7891373 (Clinical Pharmacology in Drug Development, 2020).
